According to ChEMBL document CHEMBL4431335, “Synthesis and trypanocidal activity of novel benzimidazole derivatives” (Bioorg Med Chem Lett, 2016):

Legend:
[1] = target: Triosephosphate isomerase, glycosomal (Trypanosoma cruzi) (UniProt P52270); test: Inhibition of recombinant Trypanosoma cruzi triosephosphate isomerase assessed as reduction of DHAP at 200 uM after 2 hrs by measuring NADH consumption by alpha-glycerolphosphate dehydrogenase coupled assay
Method in brief: (§1)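 Recombinant TIM (T. cruzi or human) at 5 µg/mL was preincubated with compound at 36 °C in 100 mM triethanolamine, 10 mM EDTA, pH 7.4, with compound dissolved in 10% DMSO. After 2 h, 1 µL was transferred into 1 mL of activity mix. Activity was measured as NADH consumed by α-glycerolphosphate dehydrogenase reducing DHAP. Controls were enzyme alone, substrate alone, and enzyme plus DMSO.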

[2] = Cytotoxicity against mouse J774 cells assessed as decrease in cell viability after 24 hrs by resazurin assay; format: cell-based
Method in brief: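 Mouse J774 macrophages were grown in DMEM with 10% FBS and treated with a range of compound concentrations for 24 h at 37 °C, 5% CO₂, with final DMSO below 1%. Untreated cells served as controls. Resazurin was added for 3 h and fluorescence was read (535/590 nm). Cytotoxicity was scored as % metabolic reduction versus untreated cells, and CC50 was derived.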

[3] = target: Triosephosphate isomerase, glycosomal (Trypanosoma cruzi, UniProt P52270); test: Inhibition of recombinant Trypanosoma cruzi triosephosphate isomerase assessed as reduction of DHAP after 2 hrs by measuring NADH consumption by alpha-glycerolphosphate dehydrogenase coupled assay; method in brief: as §1
Trypanosoma cruzi [4] = test: Antitrypanosomal activity against epimastigote forms of Trypanosoma cruzi INC-5 isolated from chagas disease patient after 24 hrs by resazurin dye based spectrophotometric analysis; format: functional, organism-based; settings: INC-5, 24 h
Method in brief: (§2)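 Epimastigotes at 1 × 10⁵/ml were exposed to compound for 24 h at 28 °C. Compounds were taken from 10 mg/mL DMSO stocks and diluted in sterile water, with final DMSO at most 1%. Concentrations were […], with DMSO-treated parasite controls. Viability was read by resazurin fluorescence (535/590 nm). Runs were in duplicate and IC50 was derived.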

Trypanosoma cruzi [5] = test: Antitrypanosomal activity against epimastigote forms of Trypanosoma cruzi NINOA isolated from chagas disease patient after 24 hrs by resazurin dye based spectrophotometric analysis; format: functional, organism-based; method in brief: as §2
[6] = target: Triosephosphate isomerase (Homo sapiens) (UniProt P60174); test: Inhibition of recombinant human triosephosphate isomerase assessed as reduction of DHAP at 200 uM after 2 hrs by measuring NADH consumption by alpha-glycerolphosphate dehydrogenase coupled assay; method in brief: as §1
[7] = target: Triosephosphate isomerase, glycosomal (Trypanosoma cruzi) (UniProt P52270); test: Inhibition of recombinant Trypanosoma cruzi triosephosphate isomerase assessed as reduction of DHAP at 100 uM after 2 hrs by measuring NADH consumption by alpha-glycerolphosphate dehydrogenase coupled assay; method in brief: as §1
[8] = Solubility of the compound in DMSO at 200 uM; format: physicochemical
[9] = target: Triosephosphate isomerase (Homo sapiens) (UniProt P60174); test: Inhibition of recombinant human triosephosphate isomerase assessed as reduction of DHAP at 100 uM after 2 hrs by measuring NADH consumption by alpha-glycerolphosphate dehydrogenase coupled assay; method in brief: as §1

Chain of Triosephosphate isomerase, glycosomal (Trypanosoma cruzi) (P52270 whole entry): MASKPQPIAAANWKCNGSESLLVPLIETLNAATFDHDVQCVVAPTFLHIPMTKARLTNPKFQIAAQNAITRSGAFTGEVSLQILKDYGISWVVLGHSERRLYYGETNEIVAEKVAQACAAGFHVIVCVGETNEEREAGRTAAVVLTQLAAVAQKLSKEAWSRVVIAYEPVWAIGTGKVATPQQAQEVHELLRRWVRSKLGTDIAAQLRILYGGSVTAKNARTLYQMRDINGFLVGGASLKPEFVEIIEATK
Chain of Triosephosphate isomerase, glycosomal (P52270 whole entry): as above
Chain of Triosephosphate isomerase (Homo sapiens) (P60174 whole entry): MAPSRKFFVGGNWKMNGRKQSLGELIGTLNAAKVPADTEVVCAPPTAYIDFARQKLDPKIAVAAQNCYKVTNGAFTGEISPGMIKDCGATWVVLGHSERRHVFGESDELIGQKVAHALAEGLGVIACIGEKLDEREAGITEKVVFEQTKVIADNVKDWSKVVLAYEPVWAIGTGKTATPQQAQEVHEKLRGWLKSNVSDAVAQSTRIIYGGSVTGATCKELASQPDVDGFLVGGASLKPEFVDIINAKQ

SMILES	inhibition [1]	IC50 (Trypanosoma cruzi [4])	IC50 (Trypanosoma cruzi [5])	inhibition [7]	solubility [8]	CC50 at 24 h [2]	other results
COC(=O)c1cc2nc(SCC(=O)Nc3ccccn3)[nH]c2cc1Cl	10%	–	–	–	–	–	–
COC(=O)c1cc2nc(SCC(=O)Nc3ccncc3)[nH]c2cc1Cl	33%	–	–	–	–	–	–
COC(=O)c1cc2nc(SCC(=O)Nc3nccs3)[nH]c2cc1Cl	59%	48.9 µM	120 µM	–	–	104 µM	IC50 [3]: 223 µM; inhibition [6]: 0%
COC(=O)c1cc2nc(SCC(=O)Nc3cccc(C)n3)[nH]c2cc1Cl	–	–	–	0%	Insoluble	–	–
COC(=O)c1cc2nc(SCC(=O)Nc3ccc(Cl)cc3)[nH]c2cc1Cl	–	186 µM	57 µM	65%	Insoluble	90.4 µM	inhibition [9]: 0%
COC(=O)c1cc2nc(SCC(=O)Nc3ncccn3)[nH]c2cc1Cl	0%	–	–	–	–	–	–
COC(=O)c1cc2nc(SCC(=O)Nc3ccc(OC)cn3)[nH]c2cc1Cl	–	–	–	4%	Insoluble	–	–
COC(=O)c1cc2nc(SCC(=O)Nc3ccccc3)[nH]c2cc1Cl	33%	–	–	–	–	–	–
COC(=O)c1cc2nc(SCC(=O)Nc3cnccn3)[nH]c2cc1Cl	68%	28.7 µM	98.8 µM	–	–	135 µM	IC50 [3]: 82 µM; inhibition [6]: 6%
COC(=O)c1cc2nc(SCC(=O)Nc3ccc(Cl)cn3)[nH]c2cc1Cl	–	95 µM	124 µM	41%	Insoluble	82.7 µM	inhibition [9]: 0%

Continued, in another order:

inhibition [1]	IC50 (Trypanosoma cruzi [4])	IC50 (Trypanosoma cruzi [5])	inhibition [7]	solubility [8]	SMILES	CC50 at 24 h [2]	other results
69%	42.5 µM	95.4 µM	–	–	COC(=O)c1cc2nc(SCC(=O)Nc3ncc([N+](=O)[O-])s3)[nH]c2cc1Cl	84.9 µM	IC50 [3]: 77 µM; inhibition [6]: 15%
–	–	–	21%	Insoluble	COC(=O)c1cc2nc(SCC(=O)Nc3cccc(Cl)n3)[nH]c2cc1Cl	–	–
52%	–	–	–	–	COC(=O)c1ccc2nc(SCC(=O)Nc3ncc([N+](=O)[O-])s3)[nH]c2c1	–	–
–	–	–	0%	Insoluble	COC(=O)c1cc2nc(SCC(=O)Nc3ccc([N+](=O)[O-])cn3)[nH]c2cc1Cl	–	–
–	–	–	0%	Insoluble	COC(=O)c1cc2nc(SCC(=O)Nc3cccc(C(N)=O)n3)[nH]c2cc1Cl	–	–
–	50.8 µM	89.8 µM	–	–	CC1CS(=O)(=O)CCN1/N=C/c1ccc([N+](=O)[O-])o1 (centres undefined) [NIFURTIMOX]	132 µM	–
48%	–	–	–	–	O=C(CSc1nc2cc(Oc3cccc4ccccc34)c(Cl)cc2[nH]1)Nc1ncc([N+](=O)[O-])s1	–	–
